Assay results pooled from the literature.
Compare with care: the assays were run in different laboratories. In brackets after ≈: the same amount, converted by molar mass.
Organism: Candida albicans

With `CCCCCOc1ccc(-c2cc(-c3ccc(C(=O)N[C@H]4C[C@@H](O)[C@@H](O)NC(=O)[C@@H]5[C@@H](O)[C@@H](C)CN5C(=O)[C@H]([C@H](O)CC(N)=O)NC(=O)[C@H]([C@H](O)[C@@H](O)c5ccc(O)c(OS(=O)(=O)O)c5)NC(=O)[C@@H]5C[C@@H](O)CN5C(=O)[C@H]([C@@H](C)O)NC4=O)cc3)no2)cc1` the MIC50 was 0.01 µg/mL (≈ 0.00787 µM) (microbial growth).
`C[C@@H]1[C@H](O)[C@@H](C)/C=C/C=C/C=C/C=C/C=C/C=C/C=C/[C@H](O[C@@H]2O[C@H](C)[C@@H](O)[C@H](N)[C@@H]2O)C[C@@H]2O[C@](O)(C[C@@H](O)C[C@@H](O)[C@H](O)CC[C@@H](O)C[C@@H](O)CC(=O)O[C@H]1C)C[C@H](O)[C@H]2C(=O)O` has an IC50 of 0.13 µg/mL (≈ 0.141 µM) (microbial growth; ATCC90028).
`OC(Cn1cncn1)(Cn1cncn1)c1ccc(F)cc1F` has an MFC of 0.04 µg/mL (≈ 0.131 µM) (microbial killing).
With `Cc1cc(Cc2ccc(Cl)cc2)n(O)c(=O)c1` the MIC80 was 1.7 µM (≈ 0.424 µg/mL) (microbial growth; ATCC90028).
The MIC of `O=C(NCc1ccc2c(c1)OCO2)c1ccc(Br)cc1F` is reported as greater than 200 µM (microbial growth; ATCC10231; 72 h).
For `Cc1cc(CC2CCCCC2)n(O)c(=O)c1`, the MIC80 was 1.5 µM (≈ 0.332 µg/mL) (microbial growth; ATCC90028).
`C=C1C(=O)O[C@@H](CCCCCCCCCCCCC)[C@@H]1C(=O)O` has an MIC of 64 µg/mL (microbial growth; 28A).
With `COc1ccccc1Cc1cc(C)cc(=O)n1O` the MIC80 was 2.7 µM (≈ 0.662 µg/mL) (microbial growth; ATCC90028).
The MIC of `NOCC(=O)O` is reported as 1000 µg/mL (microbial growth; 28A).
